The full list was thinned out, with hits kept by preference.
PvdQ acylase = P. aeruginosa PvdQ acylase inhibitors, primary screen, biochemical, fluorescence, plate reader and imaging, single point; purified PvdQ acylase; 340,000 compounds, 0.063% hits; PvdQ acylase [Pseudomonas aeruginosa LESB58]; inhibition, % at 10 µM; in the data active = inhibition above about 30%, passing the limit was not always enough
UPR XBP1 act = activators of adaptive XBP1 UPR arm, primary screen, cell-based, CHO-XBP1 luciferase reporter, luminescence, uHTS; IRE1-XBP1 UPR activation; percent of tunicamycin response, DMSO as zero; activation, % at 20 µM; 330,000 compounds, 0.33% hits;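 active = versus positive control, 20 µM dose yields 30% or more activation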
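Material – CHO cell line with stable XBP1 luciferase reporter · Buffer or medium – F12 plus 10% FBS · Compound – single point, 20 µM final compound, 1% DMSO · Schedule – 16-18 h cell attachment at 37 °C, then 6 h compound exposure · Signal – Steady-Glo luminescence read · Benchmarks – high control tunicamycin 10 µg/mL final, low control DMSO vehicle only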
CHOP inhibitor = inhibitors of CHOP promoter induction, primary screen, cell-based, unfolded protein response, luciferase reporter. AID 2732, 2010. CHO-K1 CHOP-promoter luciferase, tunicamycin-induced, 15-18 h. 220,000 compounds, 3.8% hits. inhibition, % at 10 µM;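 active = compounds that reduced the stress-induced luciferase reporter signal by more than about 70% of percent inhibition, limit read from the data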
CHOP UPR activ = activators of apoptotic CHOP UPR arm, primary screen, cell-based, CHO-CHOP luciferase reporter, luminescence, uHTS; UPR activation; percent of tunicamycin response over DMSO baseline; activation, % at 10 µM; 330,000 compounds, 0.34% hits;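 active = at 10 µM dose, activation of 40% or more, normalized to positive control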
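Dosing – one dose, 10 µM in 0.5% DMSO · System – CHO-CHOP cells, stable luciferase reporter of PERK-eIF2a-CHOP signalling · Input – 500 cells/well · Control set – tunicamycin 10 µg/mL final as positive, DMSO-only wells as negative · Timing – 6 h compound treatment, 37 °C · Measure – % activation vs tunicamycin · Technique – luminescence read with Steady-Glo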
CHOP confirm = retest of CHOP induction inhibitors, confirmation, cell-based; shares compounds with CHOP inhibitor; AID 504437, 2011; inhibition, % at 10 µM; CHO-CHOP promoter luciferase reporter, tunicamycin-induced, luminescence; 2,100 compounds, 45% hits;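 active = mean of three repeat readings of reporter signal inhibition above a set limit, cut at about 70% in these data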
Of the large screens only hits and unclear results are named; the others gave an inactive call (follow-up assays come after a bar, where shown).

CCC(=O)N(Cc1cc(=O)[nH]c2ccccc12)c1ccccc1OC	none (no result: CHOP inhibitor)
Cc1nn(Cc2ccc(Cl)cc2Cl)c(C)c1NC(=O)Cn1nc([N+](=O)[O-])c(Cl)c1C	CHOP inhibitor 100 | CHOP confirm inactive
Cc1cc(=O)oc2cc(OCC(=O)NCCCN3CCOCC3)ccc12	CHOP inhibitor 100 | CHOP confirm inactive
CC(C)C[C@H](NC(=O)c1nc[nH]c1C(=O)NCc1ccc(CNC(=O)OC(C)(C)C)cc1)C(=O)OC(C)(C)C	none (no result: CHOP inhibitor)
CC(C)(C)S(=O)N1Cc2cc(=O)n(Cc3ccccc3)c(CCO)c2[C@@H]1CCO (some centres undefined)	none (no result: UPR XBP1 act, CHOP inhibitor, CHOP UPR activ)
CCCn1c(N/N=C(C)\C=C\c2ccccc2)nc2c1c(=O)[nH]c(=O)n2C	CHOP inhibitor 103.5 (no result: PvdQ acylase) | CHOP confirm inactive
NC(=O)COC(=O)c1ccc(-c2ccccc2)cc1	PvdQ acylase inconclusive
CCCCCCCCCCCCCCCC[n+]1ccc(/C=N/O)cc1	CHOP inhibitor 103.0 | CHOP confirm 124.8
CCOC(=O)C1=C(O)/C(=C/c2ccc(-c3ccccc3C(=O)O)o2)SC1=Nc1ccc(C)cc1	none (no result: UPR XBP1 act, CHOP inhibitor, CHOP UPR activ)
CCCC(=O)NC(NC(=S)Nc1ccc(S(N)(=O)=O)cc1)C(Cl)(Cl)Cl (centres undefined)	none
CCOc1ccc(Nc2nc(NCC(=O)O)nc(N)c2[N+](=O)[O-])cc1	none (no result: CHOP inhibitor)
CC(C)(C)OC(=O)C[C@@H]1C/C=C\C[C@@H](CC(=O)N(CCO)Cc2ccccc2)C(=O)N[C@H](C(C)(C)C)COC1=O	none (no result: CHOP inhibitor)
CNC(=O)NC(=O)C(C)OC(=O)c1cc2c(s1)CCCCC2 (centres undefined)	none
CC(C)[C@H](CN1CCC[C@H]1CN1C(N)=NC[C@H]1C(C)C)N1C[C@@H](Cc2ccccc2)N(CCCC2CCCC2)C1=N	none (no result: CHOP inhibitor)
O=C(c1ccc2c3c(cccc13)C(=O)N(O)C2=O)N1CCCCC1	CHOP inhibitor 98 | CHOP confirm 109
O=C(Nc1c(-c2ccccc2)nc2ccccn12)c1cccc(F)c1	none (no result: CHOP inhibitor)
O=C(COc1ccc(Cl)cc1Cl)NCCC1=CCCCC1	CHOP inhibitor 107.2 | CHOP confirm 115.1
Cc1ccc(C2=NN(C(=O)c3cccs3)C(c3ccccc3O)C2)cc1 (centres undefined)	CHOP inhibitor 102.6 | CHOP confirm 104.9
CCOc1cc(NC(=S)NCC(C)C)c(OCC)cc1NC(=O)c1cccs1	CHOP inhibitor 99.6 | CHOP confirm 100.0
COC(=O)c1c(NC(NC(=O)C(C)C)C(Cl)(Cl)Cl)sc2c1CCC2 (centres undefined)	none
COc1ccc(NC(=O)CN2C(=O)NC(C)(C3CC3)C2=O)cc1S(=O)(=O)N1CCOCC1 (centres undefined)	none (no result: CHOP inhibitor)
Cc1ccnc(N2C(=O)c3cccc4c([N+](=O)[O-])ccc(c34)C2=O)c1	CHOP inhibitor 106.3 | CHOP confirm inactive
N.N.N.N.N.N.N.N.N.N.N.N.N.N.O.O.[Cl-].[Cl-].[Cl-].[Cl-].[Cl-].[Cl-].[Ru+4].[Ru+5].[Ru+5]	none (no result: PvdQ acylase, UPR XBP1 act, CHOP UPR activ)
Cc1ccc(C(=O)CC(=O)c2cc(Cl)ccc2O)cc1	CHOP inhibitor 102 | CHOP confirm 72
CCOc1ccc(Nc2nc(Nc3ccc(O)cc3)nc(C)c2[N+](=O)[O-])cc1	CHOP inhibitor 79.5
CCN1CCN(C(c2cc3cccc(C)c3[nH]c2=O)c2nnnn2Cc2ccccc2)CC1 (centres undefined)	none
Cc1cccc(/C=N/Nc2ccc3ccccc3n2)c1	CHOP inhibitor 97 | CHOP confirm 99
CCNc1nc(Oc2c(Cl)cccc2Cl)cc(C(F)(F)F)n1	CHOP inhibitor 98 | CHOP confirm 102
COc1ccc(OC)c(N=c2ssnc2Cl)c1	CHOP inhibitor 107 | CHOP confirm inactive
O=C(c1ccc(CSc2nc3ccncc3[nH]2)cc1)N1CCCCCC1	none
O=C(Nc1cc(Cl)ccc1O)c1cc2n(n1)C(C(F)(F)F)CC(c1ccc3c(c1)OCO3)N2 (centres undefined)	CHOP inhibitor 105 | CHOP confirm 89
COc1cc2c(cc1OC)C(c1ccccc1)N(C(=O)CCl)CC2 (centres undefined)	CHOP inhibitor 110.7 | CHOP confirm 117.1
Cc1ccc(C2=NN(S(=O)(=O)c3ccccc3)C(c3ccccc3O)C2)cc1 (centres undefined)	CHOP inhibitor 105.6 (no result: UPR XBP1 act, CHOP UPR activ) | CHOP confirm inactive
CCC(=O)c1ccccc1OCC(=O)Nc1c(C)cccc1C	none
OC1(c2cccc(C(F)(F)F)c2)CCN(c2ncnc3c2[nH]c2ccc(F)cc23)CC1	none (no result: UPR XBP1 act, CHOP inhibitor, CHOP UPR activ) | CHOP confirm 101.6
O=c1[nH]c(=O)c2nc3c4ccccc4c4ccccc4c3nc2[nH]1	CHOP inhibitor 77.6
CC1=NOC(=O)/C1=C/c1ccc2c(c1)OCO2	CHOP inhibitor 100 | CHOP confirm inactive
CC(=O)Nc1ccc(Nc2cc(C(C)C)nc3c(-c4ccccc4)c(C)nn23)cc1	none
